Results: ChEMBL document CHEMBL3603771, “Synthesis, biological evaluation and docking study of maleimide derivatives bearing benzenesulfonamide as selective COX-2 inhibitors and anti-inflammatory agents” (Bioorg Med Chem, 2015)

Tests used:
[1] = Selectivity index, ratio of inhibition of human recombinant COX2 to inhibition of ovine COX1
Procedure, shortened: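 Ovine COX-1 or human recombinant COX-2 in 0.1 M Tris-HCl pH 8 with heme, preincubated with compound (DMSO stock) 5 min at 25°C. TMPD and arachidonic acid then added, 2 min at 25°C. Peroxidase activity read as oxidized TMPD at 590 nm. Compounds tested at 1 μM; % inhibition is the mean of two determinations. Selectivity index taken as COX-2/COX-1.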

[2] = molecular target: T1, Prostaglandin G/H synthase 2 (Homo sapiens) (UniProt P35354); details: at 1 µM;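 also: recombinant enzyme with arachidonic acid substrate, compound preincubated 5 min, colorimetric read-out taken 2 min after reaction start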
T1 sequence (whole entry): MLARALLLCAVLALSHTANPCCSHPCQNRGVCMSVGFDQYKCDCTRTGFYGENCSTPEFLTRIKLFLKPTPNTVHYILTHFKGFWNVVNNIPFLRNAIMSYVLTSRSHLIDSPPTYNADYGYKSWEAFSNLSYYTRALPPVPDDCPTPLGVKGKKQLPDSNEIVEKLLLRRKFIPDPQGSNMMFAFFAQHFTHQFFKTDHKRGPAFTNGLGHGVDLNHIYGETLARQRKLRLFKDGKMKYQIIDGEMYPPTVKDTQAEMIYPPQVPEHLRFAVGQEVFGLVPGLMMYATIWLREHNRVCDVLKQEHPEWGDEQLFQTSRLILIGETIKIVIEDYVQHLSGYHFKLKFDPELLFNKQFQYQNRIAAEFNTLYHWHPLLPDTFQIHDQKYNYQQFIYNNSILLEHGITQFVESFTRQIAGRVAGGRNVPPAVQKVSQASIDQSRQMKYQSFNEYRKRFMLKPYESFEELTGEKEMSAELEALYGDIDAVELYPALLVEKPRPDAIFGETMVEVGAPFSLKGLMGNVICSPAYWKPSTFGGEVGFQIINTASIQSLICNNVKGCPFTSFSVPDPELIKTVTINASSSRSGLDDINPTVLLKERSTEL

Rattus norvegicus [3] = test: Antiinflammatory activity in Wistar albino rat assessed as inhibition of carrageenan-induced hind paw edema at 20 mg/kg, po after 3 hrs by plethysmometer; format: functional
Procedure, shortened: (§1)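 Adult male Wistar albino rats, 150-200 g, fasted 24 h, six per group. Compounds at 20 mg/kg suspended in 1% CMC in water (10 mL/kg) given orally; vehicle-only controls. Carrageenan in normal saline injected into the plantar surface of the right hind paw 30 min after dosing.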

Rattus norvegicus [4] = test: Antiinflammatory activity in Wistar albino rat assessed as inhibition of carrageenan-induced hind paw edema at 20 mg/kg, po after 5 hrs by plethysmometer; format: functional; procedure, shortened: as §1
[5] = molecular target: T2, Prostaglandin G/H synthase 1 (Ovis aries) (UniProt P05979); test: Inhibition of ovine COX1 using arachidonic acid as substrate at 1 uM preincubated for 5 mins measured after 2 mins by colorimetric analysis
T2 sequence (whole entry): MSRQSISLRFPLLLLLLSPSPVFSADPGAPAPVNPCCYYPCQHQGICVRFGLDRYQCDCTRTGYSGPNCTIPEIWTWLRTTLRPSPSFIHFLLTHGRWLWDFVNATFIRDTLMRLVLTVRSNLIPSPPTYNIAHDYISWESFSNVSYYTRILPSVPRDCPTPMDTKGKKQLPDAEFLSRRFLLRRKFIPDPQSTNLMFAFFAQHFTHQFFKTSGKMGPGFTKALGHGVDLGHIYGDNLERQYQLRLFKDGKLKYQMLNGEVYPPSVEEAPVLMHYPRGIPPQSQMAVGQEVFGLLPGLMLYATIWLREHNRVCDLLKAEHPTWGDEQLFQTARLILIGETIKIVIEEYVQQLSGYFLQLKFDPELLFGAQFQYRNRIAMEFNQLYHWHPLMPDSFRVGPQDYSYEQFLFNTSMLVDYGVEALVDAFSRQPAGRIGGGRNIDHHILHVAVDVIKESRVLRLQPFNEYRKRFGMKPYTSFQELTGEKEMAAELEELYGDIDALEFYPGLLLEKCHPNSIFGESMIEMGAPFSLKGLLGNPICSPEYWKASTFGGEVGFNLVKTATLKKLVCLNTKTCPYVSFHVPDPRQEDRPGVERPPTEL
Procedure, shortened: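 Ovine COX-1 or human recombinant COX-2 in 0.1 M Tris-HCl pH 8 with heme, preincubated with compound (DMSO stock) 5 min at 25°C. TMPD and arachidonic acid then added, 2 min at 25°C. Peroxidase activity read as oxidized TMPD at 590 nm. Selectivity index taken as COX-2/COX-1.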

Rattus norvegicus [6] = test: Antiinflammatory activity in Wistar albino rat assessed as inhibition of carrageenan-induced hind paw edema at 20 mg/kg, po after 1 hr by plethysmometer; format: functional; procedure, shortened: as §1
Rattus norvegicus [7] = test: Toxicity in Wistar albino rat assessed as ulcer index at 20 mg/kg, po qd for 3 days measured after 6 hrs of last dose; format: organism-based; details: in vivo
Procedure, shortened: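 Male albino rats, 150-200 g, fasted 12 h with water ad libitum. Dosed orally at 20 mg/kg/day once daily for 3 days; controls received 7% gum acacia vehicle. Killed by ether overdose 6 h after the last dose. Stomachs opened along the greater curvature and scored for ulcers. Ulcer index by the Robert method from % incidence/10, mean ulcer number per stomach and severity score.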

| Compound | Selectivity Index [1] | inhibition [2] | inhibition [5] | inhibition in vivo at 20 mg/kg (Rattus norvegicus [3]) | inhibition in vivo at 20 mg/kg (Rattus norvegicus [4]) | inhibition in vivo at 20 mg/kg (Rattus norvegicus [6]) | UI (Rattus norvegicus [7]) |
| --- | --- | --- | --- | --- | --- | --- | --- |
| COc1cccc(NC2=C(Cl)C(=O)N(c3ccc(S(N)(=O)=O)cc3)C2=O)c1 | 49.7 | 44.2% | 0.89% | 71.5% | 77.3% | 73% | – |
| NS(=O)(=O)c1ccc(N2C(=O)C(Cl)=C(Nc3ccc(F)cc3)C2=O)cc1 | 20.8 | 27.6% | 1.33% | – | – | – | – |
| Cc1cc(C)cc(NC2=C(Cl)C(=O)N(c3ccc(S(N)(=O)=O)cc3)C2=O)c1 | 15.7 | 6.91% | 0.44% | – | – | – | – |
| Cc1ccc(-c2cc(C(F)(F)F)nn2-c2ccc(S(N)(=O)=O)cc2)cc1 [CELECOXIB] | – | – | – | 100% | 100% | 92.2% | 11.9 |
| NS(=O)(=O)c1ccc(N2C(=O)C(Cl)=C(Cl)C2=O)cc1 | 0.611 | 7.37% | 12.1% | – | – | – | – |
| NS(=O)(=O)c1ccc(N2C(=O)C(Cl)=C(Nc3ccccc3)C2=O)cc1 | 44.5 | 39.6% | 0.89% | 56.8% | 62.1% | 35.4% | – |
| NS(=O)(=O)c1ccc(N2C(=O)C(Cl)=C(Nc3ccc(Cl)cc3)C2=O)cc1 | 2.6 | 24.4% | 9.37% | – | – | – | – |
| NS(=O)(=O)c1ccc(N2C(=O)C(Cl)=C(Nc3cccc(F)c3)C2=O)cc1 | 55.4 | 49.3% | 0.89% | 81% | 82.6% | 79.8% | 8.3 |
| NS(=O)(=O)c1ccc(N2C(=O)C(Cl)=C(N3CCCCC3)C2=O)cc1 | 14.7 | 6.45% | 0.44% | – | – | – | – |
| NS(=O)(=O)c1ccc(N2C(=O)C(Cl)=C(Nc3ccc([N+](=O)[O-])cc3)C2=O)cc1 | 19.1 | 17.1% | 0.89% | – | – | – | – |
| NS(=O)(=O)c1ccc(N2C(=O)C(Cl)=C(Nc3ccc(C(F)(F)F)cc3)C2=O)cc1 | 6.78 | 27.2% | 4.01% | – | – | – | – |
| COc1ccc(NC2=C(Cl)C(=O)N(c3ccc(S(N)(=O)=O)cc3)C2=O)cc1 | 11.9 | 10.6% | 0.89% | – | – | – | – |

Further lines, with some results ahead:

| Selectivity Index [1] | inhibition [2] | inhibition [5] | Compound | inhibition in vivo at 20 mg/kg (Rattus norvegicus [3]) | inhibition in vivo at 20 mg/kg (Rattus norvegicus [4]) | inhibition in vivo at 20 mg/kg (Rattus norvegicus [6]) | UI (Rattus norvegicus [7]) |
| --- | --- | --- | --- | --- | --- | --- | --- |
| 44.5 | 39.6% | 0.89% | NS(=O)(=O)c1ccc(N2C(=O)C(Cl)=C(Nc3ccccc3F)C2=O)cc1 | 71% | 74.9% | 69.2% | – |
| 2.57 | 13.8% | 5.35% | Cc1ccc(NC2=C(Cl)C(=O)N(c3ccc(S(N)(=O)=O)cc3)C2=O)c(C)c1 | – | – | – | – |
| 3.78 | 30.4% | 8.03% | NS(=O)(=O)c1ccc(N2C(=O)C(Cl)=C(Nc3ccc(Cl)c(Cl)c3)C2=O)cc1 | – | – | – | – |
| 6.78 | 27.2% | 4.01% | NS(=O)(=O)c1ccc(N2C(=O)C(Cl)=C(Nc3cccc(Cl)c3Cl)C2=O)cc1 | – | – | – | – |
| 12.9 | 23% | 1.78% | Nc1ccccc1NC1=C(Cl)C(=O)N(c2ccc(S(N)(=O)=O)cc2)C1=O | – | – | – | – |
| 1.62 | 10.1% | 6.25% | Cc1ccccc1NC1=C(Cl)C(=O)N(c2ccc(S(N)(=O)=O)cc2)C1=O | – | – | – | – |
| 2.19 | 15.7% | 7.14% | COc1ccccc1NC1=C(Cl)C(=O)N(c2ccc(S(N)(=O)=O)cc2)C1=O | – | – | – | – |
| 47.6 | 42.4% | 0.89% | NS(=O)(=O)c1ccc(N2C(=O)C(Cl)=C(Nc3cccc(Cl)c3)C2=O)cc1 | 70.4% | 72.1% | 69.1% | – |
